From ChEMBL document CHEMBL1148185, “New cyanocyclines from a cyanide-treated broth of Streptomyces lusitanus” (1993)
In brackets after ≈: the same amount, converted by molar mass. Activity calls are given as the source filed them. No cut-off for these calls is given here.

Key:
Format in all cases: functional
Serratia marcescens = experiment: Antibacterial activity against Serratia marcescens ATCC 13880 after 16 to 20 hrs
Summary of the method: (§1)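 Broth microdilution MIC. Bacteria grown in brain heart infusion (BHI) broth at 37° for 24 h, then subcultured into fresh BHI for 8 h. Cultures diluted in 0.9% NaCl to McFarland 0.5 (ca. 10^8 cfu/ml), then diluted 20-fold in BHI. Two-fold antibiotic dilution series; 50 μl drug plus 50 μl culture per well. Incubated at 37° for 16–20 h.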

Micrococcus luteus = experiment: Antibacterial activity against Micrococcus luteus ATCC 4698 after 16 to 20 hrs; summary of the method: as §1
Proteus vulgaris = experiment: Antibacterial activity against Proteus vulgaris after 16 to 20 hrs; summary of the method: as §1
Escherichia coli = experiment: Antibacterial activity against Escherichia coli ATCC 10536 after 16 to 20 hrs; summary of the method: as §1
Klebsiella pneumoniae = experiment: Antibacterial activity against Klebsiella pneumoniae A-''AD'' after 16 to 20 hrs; summary of the method: as §1
Enterococcus faecalis = experiment: Antibacterial activity against Streptococcus faecalis ATCC 29212 after 16 to 20 hrs; summary of the method: as §1
Bacillus subtilis = experiment: Antibacterial activity against Bacillus subtilis ATCC 6633 after 16 to 20 hrs; summary of the method: as §1

| Compound | MIC (Serratia marcescens) | MIC (Micrococcus luteus) | MIC (Proteus vulgaris) | MIC (Escherichia coli) | MIC (Klebsiella pneumoniae) | MIC (Enterococcus faecalis) | MIC (Bacillus subtilis) | Activity (Serratia marcescens) | Activity (Micrococcus luteus) | Activity (Proteus vulgaris) | Activity (Escherichia coli) | Activity (Klebsiella pneumoniae) | Activity (Enterococcus faecalis) | Activity (Bacillus subtilis) |
| --- | --- | --- | --- | --- | --- | --- | --- | --- | --- | --- | --- | --- | --- | --- |
| COC1=C(C)C(=O)C2=C(C1=O)[C@@H](CO)N1[C@H]3[C@H]4N[C@H](C[C@H]4[C@@H]4OCCN4[C@@H]23)[C@H]1C#N [CYANOCYCLINE B] | 0.5 µg/mL (≈ 1.21 µM) | 0.063 µg/mL (≈ 0.153 µM) | 1 µg/mL (≈ 2.42 µM) | 0.25 µg/mL (≈ 0.606 µM) | 0.031 µg/mL (≈ 0.0752 µM) | 0.25 µg/mL (≈ 0.606 µM) | 0.016 µg/mL (≈ 0.0388 µM) | – | – | – | – | – | – | – |
| COC1=C(C)C(=O)C2=C(C1=O)[C@@H](CO)N1[C@H]3[C@H]4[C@@H](C[C@H]([C@H]1C#N)N4C)[C@@H]1OCCN1[C@@H]23 [CYANOCYCLINE A] | 0.5 µg/mL (≈ 1.17 µM) | 0.031 µg/mL (≈ 0.0727 µM) | 0.25 µg/mL (≈ 0.586 µM) | 0.125 µg/mL (≈ 0.293 µM) | 0.125 µg/mL (≈ 0.293 µM) | 0.25 µg/mL (≈ 0.586 µM) | 0.031 µg/mL (≈ 0.0727 µM) | – | – | – | – | – | – | – |
| COc1c(C)c(O)c2c(c1O)[C@@H](CO)N1[C@H]3[C@@H]4[C@@H](C[C@H]([C@H]1O)N4C)[C@@H]1OCCN1[C@@H]23 | – | – | – | – | – | – | – | Active | Active | Active | Active | Active | Active | Active |
| COc1c(C)c(O)c2c(c1O)[C@@H](CO)N1[C@H]3[C@@H]4[C@@H](C[C@H]([C@H]1C#N)N4C)[C@@H]1OCCN1[C@@H]23 | – | – | – | – | – | – | – | Active | Active | Active | Active | Active | Active | Active |
| COC1=C(C)C(=O)C2=C(C1=O)[C@@H](CO)N1[C@H]3[C@@H]4[C@@H](C[C@H]([C@H]1C#N)N4C)[C@H](C#N)N(CCO)[C@@H]23 [CYANOCYCLINE D] | 0.25 µg/mL (≈ 0.551 µM) | 0.125 µg/mL (≈ 0.276 µM) | 0.5 µg/mL (≈ 1.1 µM) | 0.5 µg/mL (≈ 1.1 µM) | 0.125 µg/mL (≈ 0.276 µM) | 0.25 µg/mL (≈ 0.551 µM) | 0.061 µg/mL (≈ 0.135 µM) | – | – | – | – | – | – | – |
| COc1c(C)c(OC)c2c(c1OC)[C@@H](CO)N1[C@H]3[C@@H]4[C@@H](C[C@H]([C@H]1C#N)N4C)[C@@H]1OCCN1[C@@H]23 | – | – | – | – | – | – | – | inactive | inactive | inactive | inactive | inactive | inactive | inactive |
| COC1=C(C)C(=O)C2=C(C1=O)[C@@H](CO)N1[C@H]3[C@H]4N[C@H](C[C@H]4[C@@H]4OCCN4[C@@H]23)[C@@H]1O | – | – | – | – | – | – | – | Active | Active | Active | Active | Active | Active | Active |
